The values that follow come from publication PMC5679024 (ACS chemical neuroscience, 2017).

Sequences and labels used below:
B1: mMC3R with C-terminal NanoLuc or HaloTag (NanoBRET constructs) (receptor, mouse, UniProt P33033 1-323, looked up)
chain: MNSSCCLSSVSPMLPNLSEHPAAPPASNRSGSGFCEQVFIKPEVFLALGIVSLMENILVILAVVRNGNLHSPMYFFLCSLAAADMLVSLSNSLETIMIAVINSDSLTLEDQFIQHMDNIFDSMICISLVASICNLLAIAIDRYVTIFYALRYHSIMTVRKALTLIGVIWVCCGICGVMFIIYSESKMVIVCLITMFFAMVLLMGTLYIHMFLFARLHVQRIAVLPPAGVVAPQQHSCMKGAVTITILLGVFIFCWAPFFLHLVLIITCPTNPYCICYTAHFNTYLVLIMCNSVIDPLIYAFRSLELRNTFKEILCGCNSMNLG

Data set [1] addresses mouse melanocortin 3 receptor, mMC3R-Flag, stably expressed on HEK293 cells (mouse) (UniProt P33033).
The target in data set [2] is mouse melanocortin 4 receptor, wildtype mMC4R, stably expressed on HEK293 cells (mouse) (UniProt P56450).
Data set [3] can be described thus: In vitro mouse serum stability assay. Format: in vitro ADME. Particulars: for half-life / remaining at 0.5 h: serum.
A further data set concerns male mice. Kind of data set: ICV fasting-refeeding paradigm, energy homeostasis in TSE metabolic cages. The data set is classed as in vivo, mouse. Particulars: 5 nmol ICV. A digest of the protocol: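 Cannula-validated male mice were acclimated for one week in sealed TSE metabolic home cages (12 h light/dark, 23–25 °C) and tested in a cross-over design. Food was removed at lights out for a 22 h fast. At t=0, 2 h before lights out, mice received 5 nmol test compound or saline ICV and food was returned. Mice were watched visually for ≥2 h after dosing.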

The data set “FRET or BRET” concerns the molecule itself. Kind of data set: FRET or BRET. For orientation: In BRET a luciferase serves as donor, and the signal depends on an acceptor being close.
The target in data set [4] is B1. Kind of data set: FRET or BRET.

Usually half-life stands for the time in which the quantity being followed falls by half. A lower half-life goes with fast loss. For orientation: fraction remaining means the share of the starting amount still present when the sample was taken. A higher fraction remaining goes with greater stability.

Non-standard residues stand in square brackets, D forms with d. Residues, ends and D or L forms follow the SMILES beside them. Where only a bound is given, the exact number is not on record here.

Turning to α-MSH (peptide), the Agonist cAMP Based Alpha Screen Results EC50 (nM), stable mMC3R cells in data set [1] was found to be 0.21 nM. Also, in data set [2], the Agonist cAMP Based Alpha Screen Results EC50 (nM), stable mMC4R cells amounted to 3.1 nM.

Consider `CC(=O)N[C@@H](Cc1cnc[nH]1)C(=O)N[C@H](Cc1ccccc1)C(=O)N[C@@H](CCCNC(=N)N)C(=O)N[C@@H](Cc1c[nH]c2ccccc12)C(=O)N1CCC[C@H]1C(=O)NCC(=O)N1CCC[C@H]1C(=O)NCC(=O)N1CCC[C@H]1C(=O)NCC(=O)N1CCC[C@H]1C(=O)NCC(=O)N1CCC[C@H]1C(=O)NCC(=O)N1CCC[C@H]1C(=O)NCC(N)=O` [CJL-5-35-1, Ac-His-DPhe-Arg-Trp-(Pro-Gly)6-NH2] (Ac-H[dF]RWPGPGPGPGPGPG-NH2), for which, in data set [3], the half-life was 6 min and the share remaining at 0.5 h is not above 2%.

Take `N=C(N)NCCC[C@H](NC(=O)[C@@H](Cc1ccccc1)NC(=O)[C@H](Cc1cnc[nH]1)NC(=O)CNC(=O)[C@@H]1CCCN1C(=O)CNC(=O)[C@@H]1CCCN1C(=O)CNC(=O)[C@@H]1CCCN1C(=O)CNC(=O)[C@@H]1CCCN1C(=O)CNC(=O)[C@@H]1CCCN1C(=O)CNC(=O)[C@@H]1CCCN1)C(=O)N[C@@H](Cc1c[nH]c2ccccc12)C(N)=O` [CJL-1-41, (Pro-Gly)6-His-DPhe-Arg-Trp-NH2] (H-PGPGPGPGPGPGH[dF]RW-NH2): in data set [3], the half-life was 6 min and the fraction remaining at 0.5 h is not above 2%.

Turning to `CC(=O)N[C@@H](Cc1cnc[nH]1)C(=O)N[C@H](Cc1ccccc1)C(=O)N[C@@H](CCCNC(=N)N)C(=O)N[C@@H](Cc1c[nH]c2ccccc12)C(=O)N1CCC[C@H]1C(=O)NCC(=O)N1CCC[C@H]1C(=O)NCC(=O)N1CCC[C@H]1C(=O)NCC(=O)N1CCC[C@H]1C(=O)NCC(=O)N1CCC[C@H]1C(=O)NCC(=O)N1CCC[C@H]1C(=O)NCC(=O)N[C@@H](Cc1cnc[nH]1)C(=O)N[C@H](Cc1ccccc1)C(=O)N[C@@H](CCCNC(=N)N)C(=O)N[C@@H](Cc1c[nH]c2ccccc12)C(N)=O` [CJL-1-31, Ac-His-DPhe-Arg-Trp-(Pro-Gly)6-His-DPhe-Arg-Trp-NH2] (Ac-H[dF]RWPGPGPGPGPGPGH[dF]RW-NH2), in data set [3], the half-life is 6 min and the share remaining at 0.5 h is not above 2%.

With `CC(=O)N[C@@H](Cc1cnc[nH]1)C(=O)N[C@H](Cc1ccccc1)C(=O)N[C@@H](CCCN=C(N)N)C(=O)N[C@@H](Cc1c[nH]c2ccccc12)C(N)=O` [CJL-1-14, Ac-His-DPhe-Arg-Trp-NH2], the fraction remaining at 72 h, 10 µM in data set [3] (mouse serum) stood at 12%. Also, the half-life in data set [3] was 1010 min. The “adverse reactions, visual monitoring” value in the data set with male mice (at least 2 hours post treatment) is recorded as “no adverse reactions”. Moreover, in the data set on male mice (fasting-refeeding), the ambulatory activity entry was “No significant effects”.

In the case of B1, the BRET ratio in the data set “FRET or BRET” was found to be 90 mBU.

B2: mMC4R with C-terminal NanoLuc or HaloTag (NanoBRET constructs) (receptor, mouse, UniProt P56450 1-332, looked up)
chain: MNSTHHHGMYTSLHLWNRSSYGLHGNASESLGKGHPDGGCYEQLFVSPEVFVTLGVISLLENILVIVAIAKNKNLHSPMYFFICSLAVADMLVSVSNGSETIVITLLNSTDTDAQSFTVNIDNVIDSVICSSLLASICSLLSIAVDRYFTIFYALQYHNIMTVRRVGIIISCIWAACTVSGVLFIIYSDSSAVIICLISMFFTMLVLMASLYVHMFLMARLHIKRIAVLPGTGTIRQGTNMKGAITLTILIGVFVVCWAPFFLHLLFYISCPQNPYCVCFMSHFNLYLILIMCNAVIDPLIYALRSQELRKTFKEIICFYPLGGICELSSRY
With B2, the BRET ratio in data set [4] worked out at 150 mBU; in “FRET or BRET”, 100 mBU.
